Laboratory results as given in ChEMBL document CHEMBL1149797, “Synthesis and in vitro antibacterial activities of novel oxazolidinones” (Eur J Med Chem, 2008).
Converted amounts (≈) assume the structure as drawn.

Legend:
Assay type in all cases: functional
Bacillus cereus = experiment: Antibacterial activity against Bacillus cereus ATCC 11778 by broth microdilution technique
How it was run: (§1)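 Broth microdilution per CLSI (NCCLS) guidelines. Compounds were dissolved in DMSO with water added to give an 80% DMSO stock, then diluted 1:10 to working solutions in water or medium. They were tested at 0.125, 0.25, 0.5, 1, 2, 4, 8 and 16 (two-fold series) against the final inoculum. Each run included sterility controls and vehicle controls (plain medium; 4%, 2%, 1% DMSO). MIC was read as growth inhibition.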

Staphylococcus aureus [1] = experiment: Antibacterial activity against Staphylococcus aureus ATCC 25923 by broth microdilution technique; how it was run: as §1
[2] = test system: Staphylococcus epidermidis; experiment: Antibacterial activity against Staphylococcus epidermidis ATCC 155 by broth microdilution technique; how it was run: as §1
Streptococcus pyogenes = experiment: Antibacterial activity against Streptococcus pyogenes ATCC 14289 by broth microdilution technique; how it was run: as §1
Bacillus pumilus = experiment: Antibacterial activity against Bacillus pumilus ATCC 14884 by broth microdilution technique; how it was run: as §1
Enterococcus faecalis [3] = experiment: Antibacterial activity against Enterococcus faecalis ATCC 35550 by broth microdilution technique; how it was run: as §1
Streptococcus pneumoniae = experiment: Antibacterial activity against multidrug-resistant Streptococcus pneumoniae ATCC 700904 by broth microdilution technique
How it was run: (§2)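 Broth microdilution per NCCLS/CLSI. Compounds dissolved in DMSO with water added to give an 80% DMSO stock. Stock diluted 1:10 in 4-8% DMSO in water or medium to make the working solution. Tested at […]. Sterility controls run with each set. Inoculum viability controls included plain medium and 4%, 2% and 1% DMSO vehicle. MIC taken as growth inhibition.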

Enterococcus faecalis [4] = experiment: Antibacterial activity against Enterococcus faecalis ATCC 14506 by broth microdilution technique; how it was run: as §1
Staphylococcus aureus [5] = experiment: Antibacterial activity against linezolid-resistant Staphylococcus aureus NRS 119 with G 2576T mutation by broth microdilution technique; how it was run: as §2
Enterococcus faecalis [6] = experiment: Antibacterial activity against multidrug-resistant Enterococcus faecalis ATCC 700802 by broth microdilution technique; how it was run: as §2
Staphylococcus aureus [7] = experiment: Antibacterial activity against Staphylococcus aureus ATCC 29213 by broth microdilution technique; how it was run: as §2
Staphylococcus aureus [8] = experiment: Antibacterial activity against methicillin-resistant Staphylococcus aureus ATCC 700699 by broth microdilution technique; how it was run: as §2
Staphylococcus aureus [9] = experiment: Antibacterial activity against linezolid-resistant Staphylococcus aureus NRS 120 with G 2576T mutation by broth microdilution technique; how it was run: as §2
Enterococcus faecium = experiment: Antibacterial activity against vancomycin-resistant Enterococcus faecium ATCC 700221 by broth microdilution technique; how it was run: as §2
Staphylococcus aureus [10] = experiment: Antibacterial activity against Staphylococcus aureus ATCC 9144 by broth microdilution technique; how it was run: as §2
Staphylococcus aureus [11] = experiment: Antibacterial activity against Staphylococcus aureus ATCC 14154 by broth microdilution technique; how it was run: as §2

| Compound | MIC (Bacillus cereus) [µg/mL] | MIC (Staphylococcus aureus [1]) [µg/mL] | MIC [2] [µg/mL] | MIC (Streptococcus pyogenes) [µg/mL] | MIC (Bacillus pumilus) [µg/mL] | MIC (Enterococcus faecalis [3]) [µg/mL] | MIC (Streptococcus pneumoniae) [µg/mL] | MIC (Enterococcus faecalis [4]) [µg/mL] | MIC (Staphylococcus aureus [5]) [µg/mL] | MIC (Enterococcus faecalis [6]) [µg/mL] | MIC (Staphylococcus aureus [7]) [µg/mL] | MIC (Staphylococcus aureus [8]) [µg/mL] | MIC (Staphylococcus aureus [9]) [µg/mL] | MIC (Enterococcus faecium) [µg/mL] | MIC (Staphylococcus aureus [10]) [µg/mL] | MIC (Staphylococcus aureus [11]) [µg/mL] |
| --- | --- | --- | --- | --- | --- | --- | --- | --- | --- | --- | --- | --- | --- | --- | --- | --- |
| CC(=O)NC[C@H]1CN(c2ccc(N3CCN(C(=O)/C=C/c4ccncc4)CC3)c(F)c2)C(=O)O1 | 1 (≈ 2.14 µM) | 4 (≈ 8.56 µM) | 2 (≈ 4.28 µM) | 0.5 (≈ 1.07 µM) | 1 (≈ 2.14 µM) | 2 (≈ 4.28 µM) |  |  |  |  |  |  |  |  |  |  |
| CC(=O)NC[C@H]1CN(c2ccc(N3CCN(C(=O)/C=C/c4ccc[nH]4)CC3)c(F)c2)C(=O)O1 | 1 (≈ 2.2 µM) | 1 (≈ 2.2 µM) | 0.5 (≈ 1.1 µM) | 1 (≈ 2.2 µM) | 1 (≈ 2.2 µM) | 1 (≈ 2.2 µM) |  |  |  |  |  |  |  |  |  |  |
| CC(=O)NC[C@H]1CN(c2ccc(N3CCN(C(=O)/C=C/c4ccsc4)CC3)c(F)c2)C(=O)O1 | 0.5 (≈ 1.06 µM) | 0.5 (≈ 1.06 µM) | 1 (≈ 2.12 µM) |  | 0.5 (≈ 1.06 µM) | 0.5 (≈ 1.06 µM) |  |  |  |  |  |  |  |  |  |  |
| CC(=O)NC[C@H]1CN(c2ccc(N3CCN(C(=O)/C=C/c4ccc([N+](=O)[O-])o4)CC3)c(F)c2)C(=O)O1 | ≤ 0.12 | 0.12 (≈ 0.239 µM) | ≤ 0.12 | ≤ 0.12 | ≤ 0.12 | 0.25 (≈ 0.499 µM) | 0.25 (≈ 0.499 µM) | 0.25 (≈ 0.499 µM) | 2 (≈ 3.99 µM) | 0.5 (≈ 0.997 µM) | 0.12 (≈ 0.239 µM) | 0.12 (≈ 0.239 µM) | 2 (≈ 3.99 µM) | 0.12 (≈ 0.239 µM) | 0.12 (≈ 0.239 µM) | 0.12 (≈ 0.239 µM) |
| CC(=O)NC[C@H]1CN(c2ccc(N3CCN(C(=O)/C=C/c4ccco4)CC3)c(F)c2)C(=O)O1 | 0.5 (≈ 1.1 µM) | 0.5 (≈ 1.1 µM) | 1 (≈ 2.19 µM) |  | 0.5 (≈ 1.1 µM) | 0.5 (≈ 1.1 µM) |  |  |  |  |  |  |  |  |  |  |
| CC(=O)NC[C@H]1CN(c2ccc(N3CCN(C(=O)/C=C/c4cccs4)CC3)c(F)c2)C(=O)O1 | 0.5 (≈ 1.06 µM) | 1 (≈ 2.12 µM) | 0.5 (≈ 1.06 µM) | 1 (≈ 2.12 µM) | 0.5 (≈ 1.06 µM) | 0.5 (≈ 1.06 µM) |  |  |  |  |  |  |  |  |  |  |
| CC(=O)NC[C@H]1CN(c2ccc(N3CCN(C/C=C/c4ccco4)CC3)c(F)c2)C(=O)O1 | 0.5 (≈ 1.13 µM) | 2 (≈ 4.52 µM) | 8 (≈ 18.1 µM) | 0.5 (≈ 1.13 µM) | 2 (≈ 4.52 µM) | 2 (≈ 4.52 µM) |  |  |  |  |  |  |  |  |  |  |
| CC(=O)NC[C@H]1CN(c2ccc(N3CCN(C(=O)/C=C/c4ccc(C)o4)CC3)c(F)c2)C(=O)O1 | 1 (≈ 2.13 µM) | 2 (≈ 4.25 µM) | 0.5 (≈ 1.06 µM) | 0.5 (≈ 1.06 µM) | 1 (≈ 2.13 µM) | 1 (≈ 2.13 µM) |  |  |  |  |  |  |  |  |  |  |
| CC(=O)NC[C@H]1CN(c2ccc(N3CCN(C/C=C/c4ccc([N+](=O)[O-])o4)CC3)c(F)c2)C(=O)O1 | 0.25 (≈ 0.513 µM) | 1 (≈ 2.05 µM) | 0.5 (≈ 1.03 µM) | 0.12 (≈ 0.246 µM) | 0.25 (≈ 0.513 µM) | 1 (≈ 2.05 µM) |  |  |  |  |  |  |  |  |  |  |
| CC(=O)NC[C@H]1CN(c2ccc(N3CCN(C(=O)/C=C/c4ccc(COC(C)=O)o4)CC3)c(F)c2)C(=O)O1 | 4 (≈ 7.57 µM) | 2 (≈ 3.78 µM) | 2 (≈ 3.78 µM) | 2 (≈ 3.78 µM) | 4 (≈ 7.57 µM) | 4 (≈ 7.57 µM) |  |  |  |  |  |  |  |  |  |  |
